Series [1] can be described thus: Apparent permeability from apical to basolateral side of human Caco2 cells at 10 uM. To be noted: Caco-2.
A short description of series [2]: in vitro. As to conditions: human.
Series [3] is described as follows: Solubility of the compound in phosphate buffered saline at pH 7.4 after 1 hr by LC-MS/MS analysis.
Series [4] in a line: Half life in human liver microsomes at 1 uM after 5 mins by LC/MS/MS analysis.
A short description of series [5]: Inhibition of Hepatitis C virus genotype 1a full length NS3/2K-NS4A protease using Ac-DED(Edans)EEAbupsi[COO]ASK(Dabcyl)-NH2 as substrate incubated for 10 mins prior to substrate addition by FRET analysis. Details: species or system Hepatitis C virus subtype 1a.
For series [6], the system named is Hepatitis C virus. Briefly: Antiviral activity against Hepatitis C virus genotype 1b infected in human HuH7 cells by subgenomic replicon-based luciferase assay. Format: functional, organism-based, Hepacivirus hominis. To be noted: Huh-7. The method, boiled down:
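Huh-7 replicon cell line carrying a subgenomic HCV genotype 1b RNA replicon with a firefly luciferase reporter; replicon inhibition read by luciferase signal and reported as EC50.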
A general note: A replicon is a self-replicating genome or part of one, used to study replication in cells.

The nature of series [7]: Cytotoxicity against human HuH7 cells. Format: cell-based, Huh-7.
The target of series [8] is NS3 protease (Hepacivirus C, UniProt C1KIQ2, A156T). As to the kind of experiment: Inhibition of Hepatitis C virus genotype 1a full length NS3/2K-NS4A protease A156T mutant using Ac-DED(Edans)EEAbupsi[COO]ASK(Dabcyl)-NH2 as substrate incubated for 10 mins prior to substrate addition by FRET analysis. Details: species or system Hepatitis C virus subtype 1a. The method in brief:
(§1)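 Ki (nM ± SD) determined against each resistant NS3/4A protease variant. A vitality value was calculated for each variant as V = [Ki × (kcat/Km)]variant / [Ki × (kcat/Km)]wild-type, normalising for the effect of the substitution on catalytic efficiency.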

In series [9] the target is NS3 protease (Hepacivirus C, UniProt C1KIQ2, D168V). As to the kind of experiment: Inhibition of Hepatitis C virus genotype 1a full length NS3/2K-NS4A protease D168V mutant using Ac-DED(Edans)EEAbupsi[COO]ASK(Dabcyl)-NH2 as substrate incubated for 10 mins prior to substrate addition by FRET analysis. Details: species or system Hepatitis C virus subtype 1a. The method in brief:
as §1

Series [10] deals with NS3 protease (Hepacivirus C, UniProt C1KIQ2, R155K). As to the kind of experiment: Inhibition of Hepatitis C virus genotype 1a full length NS3/2K-NS4A protease R155K mutant using Ac-DED(Edans)EEAbupsi[COO]ASK(Dabcyl)-NH2 as substrate incubated for 10 mins prior to substrate addition by FRET analysis. Details: species or system Hepatitis C virus subtype 1a. The method in brief: as §1
Sequence of NS3 protease (Hepacivirus C, UniProt C1KIQ2, R155K) (C1KIQ2 entry or part of it R155K): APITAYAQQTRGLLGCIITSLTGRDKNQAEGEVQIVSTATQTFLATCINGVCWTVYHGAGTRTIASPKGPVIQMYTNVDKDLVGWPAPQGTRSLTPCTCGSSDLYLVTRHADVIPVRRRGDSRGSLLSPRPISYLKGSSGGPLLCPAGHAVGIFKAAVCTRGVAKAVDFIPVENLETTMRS

≈ marks a conversion by molar mass, not a printed value. Some results are limits rather than exact numbers.

Sequence of NS3 protease (Hepacivirus C, UniProt C1KIQ2, D168V) (C1KIQ2 entry or part of it D168V): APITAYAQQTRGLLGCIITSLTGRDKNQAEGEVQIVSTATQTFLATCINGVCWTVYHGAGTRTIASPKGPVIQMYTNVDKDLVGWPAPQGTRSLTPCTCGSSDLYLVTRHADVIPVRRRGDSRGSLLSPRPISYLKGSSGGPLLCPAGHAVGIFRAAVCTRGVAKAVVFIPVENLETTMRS
Sequence of NS3 protease (Hepacivirus C, UniProt C1KIQ2, A156T) (C1KIQ2 entry or part of it A156T): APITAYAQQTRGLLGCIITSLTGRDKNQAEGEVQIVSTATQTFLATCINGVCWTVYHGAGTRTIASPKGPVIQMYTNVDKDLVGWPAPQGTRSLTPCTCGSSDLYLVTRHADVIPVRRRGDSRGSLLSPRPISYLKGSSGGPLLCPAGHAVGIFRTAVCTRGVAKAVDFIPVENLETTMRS

In general, Papp A→B refers to the apparent permeability from the apical to the basolateral side of a cell layer. As usually defined, the microsomal CLint is the capacity of the preparation to metabolise the compound, expressed as a volume cleared per time. A high value points to rapid turnover. By solubility is commonly meant the concentration that dissolves in the medium under given conditions. Read a high solubility as a readily soluble substance. One may read the half-life as the time in which the quantity being followed falls by half. Low values mean rapid decline, high ones slow decline. For orientation: Ki means a dissociation constant, usually derived from enzyme kinetics or from competition with a known ligand. A lower Ki goes with higher affinity. In the case of `C=Cc1cc(C(NC(=O)OC(C)(C)C)C(=O)Nc2ccccc2C(=O)NS(=O)(=O)c2ccc(C(F)(F)F)cc2)ccc1Oc1cc(OC)nc(-c2ccccc2)n1` (configuration not stated), in [1], the apical-to-basolateral permeability (Papp A→B) at 10 µM is 4 ×10⁻⁶ cm/s. This compound also yielded an intrinsic metabolic clearance (microsomal CLint) at 5 min, 1 µM in [2] (microsomes) of 16 µL/min/mg. This compound registered a solubility at 1 h in [3] of 5 µM (≈ 4.02 µg/mL). This compound also displayed a half-life at 5 min, 1 µM in series [4] (microsomes) of 1.47 h. Also, in [5], affinity was put at a Ki of 240 nM.

Turning to `C=Cc1cc(C(N)C(=O)Nc2cccc(C(=O)NS(=O)(=O)c3ccc(C(F)(F)F)cc3)c2)ccc1Oc1cc(OC)nc(-c2ccccc2)n1` (configuration not stated), the affinity in [5] corresponds to a Ki of 1200 nM.

`COc1ccc2c(O[C@@H]3C[C@H]4C(=O)N[C@]5(C(=O)O)C[C@H]5/C=C\CCCCC[C@H](NC(=O)OC5CCCC5)C(=O)N4C3)cc(-c3csc(NC(C)C)n3)nc2c1` registered a Ki in [5] of 300 nM.

Regarding `C=Cc1cc(C(NC(=O)N2CCOCC2)C(=O)Nc2cccc(C(=O)NS(=O)(=O)c3ccc(C(F)(F)F)cc3)c2)ccc1Oc1cc(OC)nc(-c2ccccc2)n1` (configuration not stated), in series [5], the affinity corresponds to a Ki of 590 nM.

The compound `C=Cc1cc(C(NC(=O)NC(C)(C)C)C(=O)Nc2cccc(C(=O)NS(=O)(=O)c3ccc(C(F)(F)F)cc3)c2)ccc1Oc1cc(OC)nc(-c2ccccc2)n1` (configuration not stated) had an intrinsic clearance (microsomal CLint) at 5 min, 1 µM in series [2] (liver microsomes) of 7 µL/min/mg. The half-life at 5 min, 1 µM in series [4] (liver microsomes) is 3.23 h. The compound also returned an inhibition constant (Ki) in series [5] of 140 nM.

As to `C=Cc1cc(C(NC(=O)OC2CCCC2)C(=O)Nc2cccc(C(=O)NS(=O)(=O)c3ccc(C(F)(F)F)cc3)c2)ccc1Oc1cc(OC)nc(-c2ccccc2)n1` (configuration not stated), the Ki in series [5] was determined as 72 nM.

`C=Cc1cc(C(NC(C)=O)C(=O)Nc2cccc(C(=O)NS(=O)(=O)c3ccc(C(F)(F)F)cc3)c2)ccc1Oc1cc(OC)nc(-c2ccccc2)n1` (configuration not stated): the Ki in series [5] was determined as 700 nM. This Ki is about 9.7-fold higher than that of the compound before.

One may read the EC50 as the midpoint of the concentration-response curve. What is called CC50 is the concentration that lowers cell viability or growth by half. Turning to `C=CCCCS(=O)(=O)NC(=O)c1ccccc1NC(=O)C(NC(=O)[C@@H](NC(=O)OC(C)(C)C)C(C)(C)C)c1ccc(Oc2cc(OC)nc(-c3ccccc3)n2)c(C=C)c1` (mixture of isomers), the EC50 in series [6] turned out to be 12500 nM. This compound also returned a cytotoxic concentration (CC50) in series [7] of at least 50000 nM.

Compound `C=CCCCS(=O)(=O)NC(=O)c1ccc(NC(=O)[C@@H](NC(=O)[C@@H](NC(=O)OC(C)(C)C)C(C)(C)C)c2ccc(Oc3cc(OC)nc(-c4ccccc4)n3)c(C=C)c2)cc1` registered an inhibition constant (Ki) in series [5] of 96 nM.

For the compound `C=CCCCS(=O)(=O)NC(=O)c1cccc(NC(=O)C(NC(=O)OC(C)(C)C)c2ccc(Oc3cc(OC)nc(-c4ccccc4)n3)c(C=C)c2)c1` (configuration not stated), in [5], affinity was put at a Ki of 210 nM.

In [5], `C=Cc1cc(C(NC(=O)OC2CCCC2)C(=O)Nc2ccc(C(=O)NS(=O)(=O)c3ccc(C(F)(F)F)cc3)cc2)ccc1Oc1cc(OC)nc(-c2ccccc2)n1` (configuration not stated) showed a Ki of 55 nM.

With `C=CCCCS(=O)(=O)NC(=O)c1ccc(NC(=O)C(NC(=O)OC(C)(C)C)c2ccc(Oc3cc(OC)nc(-c4ccccc4)n3)c(C=C)c2)cc1` (configuration not stated), in series [5], the affinity, expressed as Ki, was 220 nM.

Consider `CCC[C@H](NC(=O)[C@@H]1[C@H]2CCC[C@H]2CN1C(=O)[C@@H](NC(=O)[C@@H](NC(=O)c1cnccn1)C1CCCCC1)C(C)(C)C)C(=O)C(=O)NC1CC1`, for which the Ki in series [5] came out at 40 nM.

`C=CCCCS(=O)(=O)NC(=O)c1cccc(NC(=O)[C@H](NC(=O)[C@@H](NC(=O)OC(C)(C)C)C(C)(C)C)c2ccc(Oc3cc(OC)nc(-c4ccccc4)n3)c(C=C)c2)c1`: the Ki in [5] was 100 nM.

`C=Cc1cc(C(NC(=O)OC(C)(C)C)C(=O)Nc2ccc(C(=O)NS(=O)(=O)c3ccc(C(F)(F)F)cc3)cc2)ccc1Oc1cc(OC)nc(-c2ccccc2)n1` (configuration not stated) returned an intrinsic metabolic clearance (microsomal CLint) at 5 min, 1 µM in [2] (liver microsomes) of 25 µL/min/mg. The half-life at 5 min, 1 µM in series [4] (liver microsomes) amounted to 0.917 h. This compound also came in with an inhibition constant (Ki) in series [5] of 46 nM.

In the case of `C=CCCCS(=O)(=O)NC(=O)c1ccc(NC(=O)[C@H](NC(=O)[C@@H](NC(=O)OC(C)(C)C)C(C)(C)C)c2ccc(Oc3cc(OC)nc(-c4ccccc4)n3)c(C=C)c2)cc1`, affinity in series [5] was put at a Ki of 110 nM.

As to `C=CCCCS(=O)(=O)NC(=O)c1ccccc1NC(=O)[C@@H](NC(=O)OC(C)(C)C)c1ccc(Oc2cc(OC)nc(-c3ccccc3)n2)c(C=C)c1`, the Papp A→B at 10 µM in series [1] was 1 ×10⁻⁶ cm/s. The intrinsic metabolic clearance (microsomal CLint) at 5 min, 1 µM in [2] (microsomes) amounted to 66 µL/min/mg. Also, the concentration in solution in [3] (solubility at 1 h) was 101 µM (≈ 73.5 µg/mL). Also, the half-life at 5 min, 1 µM in series [4] (microsomes) worked out at 0.35 h. The compound further showed a Ki in series [5] of 190 nM.

In turn, `C=Cc1cc([C@H](NC(=O)[C@@H](NC(=O)OC(C)(C)C)C(C)(C)C)C(=O)Nc2ccccc2C(=O)NS(=O)(=O)c2ccc(C(F)(F)F)cc2)ccc1Oc1cc(OC)nc(-c2ccccc2)n1` displayed a Ki in [5] of 45 nM.

As to `C=CCCCS(=O)(=O)NC(=O)c1cccc(NC(=O)C(NC(=O)OC2CCCC2)c2ccc(Oc3cc(OC)nc(-c4ccccc4)n3)c(C=C)c2)c1` (configuration not stated), affinity in series [5] was put at a Ki of 130 nM.

`C=CCCCS(=O)(=O)NC(=O)c1cccc(NC(=O)[C@@H](NC(=O)[C@@H](NC(=O)OC(C)(C)C)C(C)(C)C)c2ccc(Oc3cc(OC)nc(-c4ccccc4)n3)c(C=C)c2)c1` showed an inhibitory constant (Ki) in series [5] of 88 nM.

For the compound `C=Cc1cc([C@H](NC(=O)[C@@H](NC(=O)OC(C)(C)C)C(C)(C)C)C(=O)Nc2cccc(C(=O)NS(=O)(=O)c3ccc(C(F)(F)F)cc3)c2)ccc1Oc1cc(OC)nc(-c2ccccc2)n1`, the Papp A→B at 10 µM in series [1] turned out to be 9.7 ×10⁻⁶ cm/s. This compound registered a microsomal CLint at 5 min, 1 µM in series [2] (liver microsomes) of 80 µL/min/mg. This compound came in with a solubility at 1 h in series [3] of 43 µM (≈ 39.4 µg/mL). In addition, in [6], the 50% effective concentration (EC50) is over 50000 nM. Besides, the cytotoxic concentration (CC50) in series [7] is at least 50000 nM. Further, the inhibitory constant (Ki) in series [8] is 53 nM; in [9] it was 110 nM; in series [5], 24 nM; in series [10], 210 nM. This compound returned a half-life at 5 min, 1 µM in series [4] (liver microsomes) of 0.283 h.

`C=Cc1cc(C(NC(=O)OC(C)(C)C)C(=O)Nc2cccc(C(=O)NS(=O)(=O)c3ccc(C(F)(F)F)cc3)c2)ccc1Oc1cc(OC)nc(-c2ccccc2)n1` (configuration not stated): the Papp A→B at 10 µM in series [1] was 1 ×10⁻⁶ cm/s. In series [2] (liver microsomes), this compound showed a microsomal CLint at 5 min, 1 µM of 12 µL/min/mg. Besides, the EC50 in series [6] turned out to be 27500 nM. For the same compound, the CC50 in series [7] is at least 50000 nM. Further, the inhibitory constant (Ki) in series [8] came out at 110 nM; in [9], 180 nM; in series [5], 58 nM; in series [10], 580 nM. The compound also came in with a half-life at 5 min, 1 µM in series [4] (liver microsomes) of 1.95 h.

Regarding `C=Cc1cc([C@@H](NC(=O)[C@@H](NC(=O)OC(C)(C)C)C(C)(C)C)C(=O)Nc2ccc(C(=O)NS(=O)(=O)c3ccc(C(F)(F)F)cc3)cc2)ccc1Oc1cc(OC)nc(-c2ccccc2)n1`, the Ki in series [5] worked out at 30 nM. In other words, the double-digit nanomolar range.

Take `C=Cc1cc([C@H](NC(=O)[C@@H](NC(=O)OC(C)(C)C)C(C)(C)C)C(=O)Nc2ccc(C(=O)NS(=O)(=O)c3ccc(C(F)(F)F)cc3)cc2)ccc1Oc1cc(OC)nc(-c2ccccc2)n1`: the Ki in [5] was determined as 30 nM.

Regarding `C=Cc1cc(C(NC(=O)c2cccnc2)C(=O)Nc2cccc(C(=O)NS(=O)(=O)c3ccc(C(F)(F)F)cc3)c2)ccc1Oc1cc(OC)nc(-c2ccccc2)n1` (configuration not stated), the affinity in series [5], expressed as Ki, was 240 nM.

For the compound `C=CCCCS(=O)(=O)NC(=O)c1ccccc1NC(=O)[C@H](NC(=O)[C@@H](NC(=O)OC(C)(C)C)C(C)(C)C)c1ccc(Oc2cc(OC)nc(-c3ccccc3)n2)c(C=C)c1`, the Ki in series [5] worked out at 33 nM.

In series [5], `C=CCCCS(=O)(=O)NC(=O)c1ccccc1NC(=O)[C@@H](NC(=O)[C@@H](NC(=O)OC(C)(C)C)C(C)(C)C)c1ccc(Oc2cc(OC)nc(-c3ccccc3)n2)c(C=C)c1` returned an inhibition constant Ki of 26 nM.

(Values after ChEMBL document CHEMBL3124859, “Novel Peptidomimetic Hepatitis C Virus NS3/4A Protease Inhibitors Spanning the P2-P1' Region” (ACS Med Chem Lett, 2014).)
